ChEMBL document CHEMBL1122293, “Synthesis, evaluation of chemical reactivity, and murine antineoplastic activity of 2-hydroxy-5-(3,4-dichlorophenyl)-6,7-bis(hydroxymethyl)-2,3-dihydro-1H- pyrrolizine bis(2-propylcarbamate) and 2-acyloxy derivatives as potential water-soluble prodrugs” (J Med Chem, 1983)
In brackets after ≈: the same amount, converted by molar mass.

Legend:
P388 [1] = assay: Median survival time of test animals compared to controls at 25 mg/kg (ip) against P388 Lymphocytic Leukemia in mice; format: functional, Mus musculus
Method in brief: (§1)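 P388 leukemia cells were inoculated ip into male CDF1 mice. Treatment began 24 h later, given ip as five daily doses, either as a Klucel (hydroxypropylcellulose) suspension or as an aqueous solution. Acute toxicity was assessed on day 5 and results were read on day 30. The value is median survival of treated versus control mice, as % T/C.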

P388 [2] = assay: Log of the tumor cell population at the end of treatment at 12.5 mg/kg (ip) against P388 Lymphocytic Leukemia in mice; format: functional, Mus musculus
B16 [3] = assay: Weight difference at 80 mg/kg (ip) against B16 melanocarcinoma in mice; format: functional, Mus musculus
Method in brief: (§2)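 Female BDF1 mice given ip 0.5 mL of tumor brei (1.0 g tissue per 10 mL). Nine daily ip doses beginning 24 h later, as Klucel suspensions or a water/Tween-80 suspension. Acute toxicity scored day 5; survival read day 60. Cures counted per 10-animal group at day 60; weight difference reported as treated minus control (g).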

[4] = Water solubility of the compound; format: ADME; settings: read-out: S
Method in brief: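 Excess bis(carbamate) (30-60 mg) in 2 mL distilled water, vortexed 10 min, filtered through Teflon wool and diluted. UV absorbance read at 291 nm. Concentration from a linear Beer's law calibration made with a salt standard (r = 0.998).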

P388 [5] = assay: Log of the tumor cell population at the end of treatment at 6.25 mg/kg (ip) against P388 Lymphocytic Leukemia in mice; format: functional, Mus musculus
B16 [6] = assay: Median survival time of test animals compared to controls at 10 mg/kg (ip) against B16 melanocarcinoma in mice; format: functional, Mus musculus
Method in brief: (§3)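 Female BDF1 mice received B16 tumor brei ip (0.5 mL of 1.0 g tissue per 10 mL). From 24 h later they got nine daily ip doses, suspended in Klucel or water/Tween-80. Acute toxicity was assessed on day 5 and survival was evaluated on day 60. The value is median survival as % T/C, with 10 mice per group and a positive control run in parallel.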

B16 [7] = assay: Weight difference at 20 mg/kg (ip) against B16 melanocarcinoma in mice; format: functional, Mus musculus; method in brief: as §2
B16 [8] = assay: No. of cures on day 60 at 80 mg/kg (ip) against B16 melanocarcinoma in mice; format: functional, Mus musculus; method in brief: as §2
B16 [9] = assay: No. of cures on day 60 at 40 mg/kg (ip) against B16 melanocarcinoma in mice; format: functional, Mus musculus; method in brief: as §2
P388 [10] = assay: Log of the tumor cell population at the end of treatment at 25 mg/kg (ip) against P388 Lymphocytic Leukemia in mice; format: functional, Mus musculus
P388 [11] = assay: Weight difference at 100 mg/kg (ip)against P388 Lymphocytic Leukemia in mice; format: functional, Mus musculus
Method in brief: (§4)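 Male CDF1 mice given 6×10^6 leukemia cells ip. Five daily ip doses beginning 24 h later, as Klucel suspension or aqueous solution. Acute toxicity on day 5; survival assessed on day 30. Weight difference reported as treated minus control (g).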

P388 [12] = assay: Median survival time of test animals compared to controls at 12.5 mg/kg (ip) against P388 Lymphocytic Leukemia in mice; format: functional, Mus musculus
Method in brief: (§5)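 P388 leukemia cells inoculated ip into male CDF1 mice; ip treatment started 24 h later, five daily doses, as Klucel (hydroxypropylcellulose) suspension or aqueous solution. Acute toxicity on day 5. Day-30 median survival of treated versus control mice expressed as % T/C. Weight difference is treated minus control, in grams.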

P388 [13] = assay: Weight difference at 12.5 mg/kg (ip)against P388 Lymphocytic Leukemia in mice; format: functional, Mus musculus; method in brief: as §5
B16 [14] = assay: Median survival time of test animals compared to controls at 40 mg/kg (ip) against B16 melanocarcinoma in mice; format: functional, Mus musculus; method in brief: as §3
P388 [15] = assay: Weight difference at 25 mg/kg (ip)against P388 Lymphocytic Leukemia in mice; format: functional, Mus musculus; method in brief: as §4
B16 [16] = assay: Median survival time of test animals compared to controls at 20 mg/kg (ip) against B16 melanocarcinoma in mice; format: functional, Mus musculus; method in brief: as §3
B16 [17] = assay: No. of cures on day 60 at 10 mg/kg (ip) against B16 melanocarcinoma in mice; format: functional, Mus musculus; method in brief: as §2
B16 [18] = assay: Weight difference at 5 mg/kg (ip)against B16 melanocarcinoma in mice; format: functional, Mus musculus; method in brief: as §2
B16 [19] = assay: Median survival time of test animals compared to controls at 5 mg/kg (ip) against B16 melanocarcinoma in mice; format: functional, Mus musculus; method in brief: as §3
P388 [20] = assay: Median survival time of test animals compared to controls at 100 mg/kg (ip) against P388 Lymphocytic Leukemia in mice; format: functional, Mus musculus; method in brief: as §1
B16 [21] = assay: No. of cures on day 60 at 5 mg/kg (ip) against B16 melanocarcinoma in mice; format: functional, Mus musculus; method in brief: as §2
B16 [22] = assay: Weight difference at 10 mg/kg (ip)against B16 melanocarcinoma in mice; format: functional, Mus musculus; method in brief: as §2
P388 [23] = assay: Log of the tumor cell population at the end of treatment at 100 mg/kg (ip) against P388 Lymphocytic Leukemia in mice; format: functional, Mus musculus
P388 [24] = assay: Weight difference at 6.25 mg/kg (ip)against P388 Lymphocytic Leukemia in mice; format: functional, Mus musculus; method in brief: as §4
B16 [25] = assay: Median survival time of test animals compared to controls at 80 mg/kg (ip) against B16 melanocarcinoma in mice; format: functional, Mus musculus; method in brief: as §3
B16 [26] = assay: No. of cures on day 60 at 20 mg/kg (ip) against B16 melanocarcinoma in mice; format: functional, Mus musculus; method in brief: as §2
P388 [27] = assay: Weight difference at 50 mg/kg (ip)against P388 Lymphocytic Leukemia in mice; format: functional, Mus musculus; method in brief: as §4
P388 [28] = assay: Log of the tumor cell population at the end of treatment at 50 mg/kg (ip) against P388 Lymphocytic Leukemia in mice; format: functional, Mus musculus
P388 [29] = assay: Median survival time of test animals compared to controls at 50 mg/kg (ip) against P388 Lymphocytic Leukemia in mice; format: functional, Mus musculus; method in brief: as §1
B16 [30] = assay: Weight difference at 40 mg/kg (ip)against B16 melanocarcinoma in mice; format: functional, Mus musculus; method in brief: as §2
P388 [31] = assay: Median survival time of test animals compared to controls at 6.25 mg/kg (ip) against P388 Lymphocytic Leukemia in mice; format: functional, Mus musculus; method in brief: as §1
P388 [32] = assay: Log of the tumor cell population at the end of treatment at 10 mg/kg (ip) against P388 Lymphocytic Leukemia in mice; format: functional, Mus musculus
P388 [33] = assay: Median survival time of test animals compared to controls at 5 mg/kg (ip) against P388 Lymphocytic Leukemia in mice; format: functional, Mus musculus
Method in brief: (§6)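 P388 leukemia cells were given ip to male CDF1 mice. Dosing started 24 h later: nine daily ip doses given as suspensions in Klucel (hydroxypropylcellulose) or in water. Toxicity day was day 5 and evaluation was on day 30. The value is % T/C of median survival time against untreated controls, with a parallel positive-control arm.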

P388 [34] = assay: Median survival time of test animals compared to controls at 80 mg/kg (ip) against P388 Lymphocytic Leukemia in mice; format: functional, Mus musculus; method in brief: as §6
P388 [35] = assay: Weight difference at 80 mg/kg (ip)against P388 Lymphocytic Leukemia in mice; format: functional, Mus musculus
Method in brief: (§7)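 Male CDF1 mice inoculated ip with P388 leukemia cells. Nine daily ip doses beginning 24 h later, as suspensions in Klucel or water. Acute toxicity evaluated day 5. Weight difference reported as treated minus control (g).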

P388 [36] = assay: Weight difference at 2.5 mg/kg (ip)against P388 Lymphocytic Leukemia in mice; format: functional, Mus musculus; method in brief: as §7
P388 [37] = assay: Weight difference at 10 mg/kg (ip)against P388 Lymphocytic Leukemia in mice; format: functional, Mus musculus; method in brief: as §7
P388 [38] = assay: Log of the tumor cell population at the end of treatment at 20 mg/kg (ip) against P388 Lymphocytic Leukemia in mice; format: functional, Mus musculus
P388 [39] = assay: Weight difference at 20 mg/kg (ip)against P388 Lymphocytic Leukemia in mice; format: functional, Mus musculus; method in brief: as §7
P388 [40] = assay: Weight difference at 40 mg/kg (ip)against P388 Lymphocytic Leukemia in mice; format: functional, Mus musculus; method in brief: as §7
P388 [41] = assay: Median survival time of test animals compared to controls at 20 mg/kg (ip) against P388 Lymphocytic Leukemia in mice; format: functional, Mus musculus; method in brief: as §6
P388 [42] = assay: Log of the tumor cell population at the end of treatment at 80 mg/kg (ip) against P388 Lymphocytic Leukemia in mice; format: functional, Mus musculus
P388 [43] = assay: Median survival time of test animals compared to controls at 40 mg/kg (ip) against P388 Lymphocytic Leukemia in mice; format: functional, Mus musculus; method in brief: as §6
P388 [44] = assay: Log of the tumor cell population at the end of treatment at 5 mg/kg (ip) against P388 Lymphocytic Leukemia in mice; format: functional, Mus musculus
P388 [45] = assay: Log of the tumor cell population at the end of treatment at 40 mg/kg (ip) against P388 Lymphocytic Leukemia in mice; format: functional, Mus musculus
P388 [46] = assay: Median survival time of test animals compared to controls at 10 mg/kg (ip) against P388 Lymphocytic Leukemia in mice; format: functional, Mus musculus; method in brief: as §6
P388 [47] = assay: Weight difference at 5 mg/kg (ip)against P388 Lymphocytic Leukemia in mice; format: functional, Mus musculus; method in brief: as §7
P388 [48] = assay: Median survival time of test animals compared to controls at 2.5 mg/kg (ip) against P388 Lymphocytic Leukemia in mice; format: functional, Mus musculus
Method in brief: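 P388 leukemia cells given ip to male CDF1 mice; ip dosing began 24 h later, nine daily doses, as suspensions in Klucel (hydroxypropylcellulose) or water. Acute toxicity checked on day 5. Survival read on day 30 as median survival time of treated versus control mice (% T/C). Weight difference is treated minus control, in grams.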

Compound	T/C (P388 [1]) [%]	Log cell kill (P388 [2])	solubility [4] [µM]	Log cell kill (P388 [5])	Log cell kill (P388 [10])	Weight change (P388 [11]) [g]	T/C (P388 [12]) [%]	Weight change (P388 [13]) [g]	Weight change (P388 [15]) [g]	T/C (P388 [20]) [%]	half-life (Half life was determined) [min]	Log cell kill (P388 [23])	Weight change (P388 [24]) [g]	Weight change (P388 [27]) [g]	Log cell kill (P388 [28])	T/C (P388 [29]) [%]	T/C (P388 [31]) [%]	also measured
CC(C)NC(=O)OCc1c(COC(=O)NC(C)C)c(-c2ccc(Cl)c(Cl)c2)n2c1CC(O)C2 (centres undefined)	145	0.62	40.2 (≈ 20 µg/mL)	0.08	0.46	-6.3	147	-2.7	-3.8	166	31	2.16	-2.1	-5.6	0.85	150	140	Weight change (B16 [3]): -2.4 g; T/C (B16 [6]): 143%; Weight change (B16 [7]): 0 g; Cures (B16 [8]): 0; Cures (B16 [9]): 4; T/C (B16 [14]): 223%; T/C (B16 [16]): 196%; Cures (B16 [17]): 0; Weight change (B16 [18]): 0.1 g; T/C (B16 [19]): 129%; Cures (B16 [21]): 0; Weight change (B16 [22]): 0.2 g; T/C (B16 [25]): 101%; Cures (B16 [26]): 0; Weight change (B16 [30]): -0.9 g
CC(C)NC(=O)OCc1c(COC(=O)NC(C)C)c(-c2ccc(Cl)c(Cl)c2)n2c1CCC2	179	1.7	1.26 (≈ 0.608 µg/mL)	2.01	3.16	-5.6	160	-3.4	-3.9	110	13	-1.4	-2.8	-5.3	5.25	205	164	Log cell kill (P388 [32]): -1.44; T/C (P388 [33]): 127%; T/C (P388 [34]): 126%; Weight change (P388 [35]): -4 g; Weight change (P388 [36]): -0.5 g; Weight change (P388 [37]): -0.7 g; Log cell kill (P388 [38]): -1.41; Weight change (P388 [39]): -1.8 g; Weight change (P388 [40]): -2.6 g; T/C (P388 [41]): 144%; Log cell kill (P388 [42]): -1.64; T/C (P388 [43]): 155%; Log cell kill (P388 [44]): -1.63; Log cell kill (P388 [45]): -1.25; T/C (P388 [46]): 141%; Weight change (P388 [47]): -0.8 g; Log cell kill (P388 [48]): -1.52; T/C (P388 [48]): 135%
CC(C)NC(=O)OCc1c(COC(=O)NC(C)C)c(-c2ccc(Cl)c(Cl)c2)n2c1CC(OC(=O)CCC(=O)[O-])C2.[K+] (centres undefined)			38800								92							
